Assay: Michaelis constant for Actinidin-catalyzed hydrolysis
Assay type: ADME
Outline: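 Actinidin purified in-house from kiwi fruit, stored as crystal suspension in 0.1 M sodium phosphate pH 6 with 20% ammonium sulfate; diluted, activated with aqueous DTE (~15 mg/mL), then diluted in 0.1 M sodium phosphate pH 6.0. Substituted-phenyl hippurate added in CH3CN to enzyme-buffer at 25 °C; initial hydrolysis rates read spectrophotometrically at ≥8 substrate concentrations.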

| SMILES | Log 1/Km |
| --- | --- |
| CC(=O)Nc1cccc(OC(=O)CNC(=O)c2ccccc2)c1 | 3.18 |
| N#Cc1ccc(OC(=O)CNC(=O)c2ccccc2)cc1 | 3.62 |
| NS(=O)(=O)c1cccc(OC(=O)CNC(=O)c2ccccc2)c1 | 3.42 |
| NC(=O)c1cccc(OC(=O)CNC(=O)c2ccccc2)c1 | 3.15 |
| O=C(CNC(=O)c1ccccc1)Oc1ccccc1 | 2.77 |
| O=C(CNC(=O)c1ccccc1)Oc1cccc([N+](=O)[O-])c1 | 3.53 |
| CC(=O)c1ccc(OC(=O)CNC(=O)c2ccccc2)cc1 | 3.47 |
| NS(=O)(=O)c1ccc(OC(=O)CNC(=O)c2ccccc2)cc1 | 3.22 |
| O=C(CNC(=O)c1ccccc1)Oc1cccc(C(F)(F)F)c1 | 3.47 |
| COc1ccc(OC(=O)CNC(=O)c2ccccc2)cc1 | 2.87 |
| O=C(CNC(=O)c1ccccc1)Oc1ccc([N+](=O)[O-])cc1 | 3.8 |
| N#Cc1cccc(OC(=O)CNC(=O)c2ccccc2)c1 | 3.08 |
| NC(=O)c1ccc(OC(=O)CNC(=O)c2ccccc2)cc1 | 3.47 |

Other lines, results leading:

| Log 1/Km | SMILES |
| --- | --- |
| 2.72 | O=C(CNC(=O)c1ccccc1)Oc1ccc(F)cc1 |
| 3.66 | CC(C)(C)c1cccc(OC(=O)CNC(=O)c2ccccc2)c1 |
| 2.95 | Cc1ccc(OC(=O)CNC(=O)c2ccccc2)cc1 |
| 2.55 | Nc1ccc(OC(=O)CNC(=O)c2ccccc2)cc1 |
| 3.63 | O=C(CNC(=O)c1ccccc1)Oc1cccc(Cl)c1 |
| 3.84 | O=C(CNC(=O)c1ccccc1)Oc1cc(Cl)cc(Cl)c1 |
| 4.01 | O=C(CNC(=O)c1ccccc1)Oc1cc(Cl)c(Cl)c(Cl)c1 |
| 3.37 | Cc1cc(C)cc(OC(=O)CNC(=O)c2ccccc2)c1 |
| 3.52 | CCc1cc(C)cc(OC(=O)CNC(=O)c2ccccc2)c1 |
| 3.01 | O=C(CNC(=O)c1ccccc1)Oc1cccc(F)c1 |
| 3.9 | O=C(CNC(=O)c1ccccc1)Oc1cc([N+](=O)[O-])cc([N+](=O)[O-])c1 |
| 3.04 | O=C(CNC(=O)c1ccccc1)Oc1ccc(Cl)cc1 |
| 3.6 | COc1cc(OC)cc(OC(=O)CNC(=O)c2ccccc2)c1 |
| 3.93 | O=C(CNC(=O)c1ccccc1)Oc1cccc(I)c1 |
| 3.26 | Cc1cccc(OC(=O)CNC(=O)c2ccccc2)c1 |
| 3.64 | O=C(CNC(=O)c1ccccc1)Oc1cccc(Br)c1 |
